# Measurements published in ChEMBL document CHEMBL1123985, “Oral absorption of cephalosporin antibiotics. 1. Synthesis, biological properties, and oral bioavailability of 7-(arylacetamido)-3-chloro cephalosporins in animals” (J Med Chem, 1988).
# What was measured:
# [1] = Area under plasma concentration vs time curve observed in Rhesus monkeys after, iv administration of single 30 mg/kg dose; assay type: ADME, organism-based, Macaca mulatta; parameters: dose 30 mg/kg, route intravenous; conditions: rhesus monkey
# Procedure, shortened: (§1)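 Rhesus monkeys, adult males, six animals per compound, each given drug orally and iv; fasted overnight. Single 30 mg/kg solution doses, by nasogastric tube (in water) or saphenous vein (in isotonic lactated Ringer). Plasma sampled at intervals, frozen at -70 °C, antibacterial activity by microbiological assay. AUC in μg min/mL; oral bioavailability from oral vs iv AUC.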
# [2] = Area under plasma concentration vs time curve observed in Rhesus monkeys after oral administration of single 30 mg/kg dose; assay type: ADME, organism-based, Macaca mulatta; parameters: dose 30 mg/kg, route oral; conditions: rhesus monkey; procedure, shortened: as §1
# [3] = test system: Canis familiaris; experiment: Area under plasma concentration vs time curve observed in female mongrel dogs after, iv administration of single 15 mg/kg dose; assay type: ADME, organism-based, Canis lupus familiaris; parameters: dose 15 mg/kg, route intravenous; conditions: dog, in vivo
# Procedure, shortened: (§2)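 Six female mongrel dogs (14-23 kg) fasted overnight, bladder catheterized; single 15 mg/kg solution doses by stomach tube (in water, total 500 mL) or cephalic vein (saline or pH 6.0 NaCl/phosphate/acetate buffer). Plasma sampled at intervals; activity by disk-plate agar diffusion against E. coli MB 3804, standards in dog serum or buffer. AUC μg min/mL, mean ± SEM; BA from iv vs po AUC and urinary recovery.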
# [4] = test system: Canis familiaris; experiment: Area under plasma concentration vs time curve observed in female mongrel dogs after, oral administration of single 15 mg/kg dose; assay type: ADME, organism-based, Canis lupus familiaris; parameters: dose 15 mg/kg, route oral; conditions: dog, in vivo; procedure, shortened: as §2
# [5] = Area under plasma concentration vs time curve observed in rats for 0-3 h; assay type: ADME; parameters: time < 3 hr; conditions: rat
# Procedure, shortened: (§3)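 Rats, jugular vein cannulated (two per group), test compound iv 20 mg/kg; probenecid 100 mg/kg iv 5 min before in treated groups. Heparinized plasma sampled at 5, 20, 40 min and 1, 2, 3 h, assayed microbiologically (B. subtilis agar well). AUC 0-3 h in μg min/mL; half-life in min.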
# [6] = Oral bioavailability in mouse; assay type: ADME, organism-based; conditions: in vivo
# Procedure, shortened: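 Male Cox mice given water and liquid diet overnight; 20 mg/kg in saline (2 mg/mL) sc or orally; urine from collection cages plus bladder contents over 2 h; activity by agar well assay with Bacillus subtilis ATCC 6633. Bioavailability from percent dose excreted in urine after oral vs parenteral dosing.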
# [7] = Bioavailability in rat; assay type: ADME, organism-based; conditions: in vivo
# Procedure, shortened: (§4)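 Male Wistar rats (200-300 g), jugular-cannulated, upper GI emptied by light cycle; 20 mg/kg in saline (6 mg/mL) sc or orally. Urine collected in wire-bottom cages, assayed by B. subtilis agar well method. Mean ± SD recovery with N and range; bioavailability = oral over mean sc recovery.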
# [8] = Mean plasma levels in rats 1 hr after iv administration of 100 mg/kg of probenecid 5 min prior to test compound; assay type: ADME, organism-based; parameters: dose 100 mg/kg, route intravenous; conditions: rat, read-out: Plasma level; procedure, shortened: as §3
# [9] = Mean plasma levels in rats 2 hr after iv administration of 100 mg/kg of probenecid 5 min prior to test compound; assay type: ADME, organism-based; parameters: dose 100 mg/kg, route intravenous; conditions: rat, read-out: Plasma level; procedure, shortened: as §3
# [10] = Mean plasma levels in rats 3h after intravenous administration of 20 mg/kg of compound; assay type: ADME, organism-based; parameters: dose 20 mg/kg, route intravenous; conditions: rat, read-out: Plasma level; procedure, shortened: as §3
# [11] = Mean plasma levels in rats 40 min after iv administration of 100 mg/kg of probenecid 5 min prior to test compound; assay type: ADME, organism-based; parameters: dose 100 mg/kg, route intravenous; conditions: rat, read-out: Plasma level; procedure, shortened: as §3
# [12] = Mean plasma levels in rats at a time 5 min after iv administration of 100 mg/kg of probenecid 5 min prior to test compound; assay type: ADME, organism-based; parameters: dose 100 mg/kg, route intravenous; conditions: rat, read-out: Plasma level; procedure, shortened: as §3
# [13] = Mean plasma levels in rats 20 min after iv administration of 100 mg/kg of probenecid 5 min prior to test compound; assay type: ADME, organism-based; parameters: dose 100 mg/kg, route intravenous; conditions: rat, read-out: Plasma level; procedure, shortened: as §3
# [14] = Oral bioavailability in Rhesus monkey; assay type: ADME, organism-based, Macaca mulatta; conditions: in vivo; procedure, shortened: as §1
# [15] = Percent of urinary recovery in rats after, oral administration of single 20 mg/kg dose in solution (N,range); assay type: ADME, organism-based; parameters: dose 20 mg/kg, route oral; conditions: rat, urine, read-out: Recovery; procedure, shortened: as §4
# [16] = Percent of urinary recovery in rats after, sc administration of single 20 mg/kg dose in solution (N,range); assay type: ADME, organism-based; parameters: dose 20 mg/kg, route subcutaneous; conditions: rat, urine, read-out: Recovery; procedure, shortened: as §4
# [17] = dose in urine (24-h urine excretion) in female mongrel dogs after, oral administration of single 15 mg/kg dose; assay type: ADME, organism-based, Canis lupus familiaris; parameters: dose 15 mg/kg, route oral; conditions: dog
# Procedure, shortened: (§5)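 Female mongrel dogs (n=6), bladder catheter; urine collected at intervals after single 15 mg/kg iv or oral solution dose, frozen; antibiotic activity by disk-plate agar diffusion against E. coli MB 3804 with standards in pH 6.0 buffer; percent of dose recovered in urine.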
# [18] = dose in urine (24-h urine excretion) in female mongrel dogs after, iv administration of single 15 mg/kg dose; assay type: ADME, organism-based, Canis lupus familiaris; parameters: dose 15 mg/kg, route intravenous; conditions: dog; procedure, shortened: as §5
# [19] = Half-life of the compound; assay type: ADME; procedure, shortened: as §3
# [20] = test system: Escherichia coli; experiment: Minimum inhibitory concentration against EC14 strain Escherichia coli; assay type: functional
# [21] = test system: Klebsiella aerogenes; experiment: Minimum inhibitory concentration against EB17 strain of Enterobacter aerogenes; assay type: functional
# [22] = test system: Klebsiella pneumoniae; experiment: Minimum inhibitory concentration against X68 strain of Klebsiella pneumoniae; assay type: functional
# [23] = test system: Mus musculus; experiment: Efficacy against mouse infected ip with C203 strain of Streptococcus pyogenes, administered po to 19-21-g random sex ICR mice at 1 hr and 5 hr; assay type: functional
# Procedure, shortened: (§6)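 ICR mice, random sex, 19-21 g, challenged ip with 50-500 LC50 from a frozen organism pool; compound given sc or po at 1 and 5 h after challenge, five 2-fold dose levels, eight mice per level; ED50 derived.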
# [24] = test system: Mus musculus; experiment: Efficacy against mouse infected ip with C203 strain of Streptococcus pyogenes, administered sc to 19-21-g random sex ICR mice at 1 hr and 5 hr; assay type: functional; procedure, shortened: as §6
# [25] = test system: Mus musculus; experiment: Efficacy against mouse infected ip with park strain of Streptococcus pneumoniae administered po to 19-21-g random sex ICR mice at 1 hr and 5 hr; assay type: functional; procedure, shortened: as §6
# [26] = test system: Mus musculus; experiment: Efficacy against mouse infected ip with park strain of Streptococcus pneumoniae administered sc to 19-21-g random sex ICR mice at 1 hr and 5 hr; assay type: functional; procedure, shortened: as §6
# [27] = test system: Mus musculus; experiment: Efficacy against mouse infected ip with 3055 strain of Staphylococcus aureus, administered po to 19-21-g random sex ICR mice at 1 hr and 5 hr; assay type: functional; procedure, shortened: as §6
# [28] = test system: Mus musculus; experiment: Efficacy against mouse infected ip with 3055 strain of Staphylococcus aureus, administered sc to 19-21-g random sex ICR mice at 1 hr and 5 hr; assay type: functional; procedure, shortened: as §6
# [29] = test system: Salmonella; experiment: Minimum inhibitory concentration against X514 strain of Salmonella; assay type: functional
# [30] = Minimum inhibitory concentration against N9 strain of Shigella sonnei; assay type: functional
# [31] = test system: Staphylococcus epidermidis; experiment: Minimum inhibitory concentration against 222 strain of Staphylococcus epidermidis; assay type: functional
# [32] = test system: Staphylococcus epidermidis; experiment: Minimum inhibitory concentration against Epil strain of Staphylococcus epidermidis; assay type: functional
# [33] = test system: Staphylococcus aureus; experiment: Minimum inhibitory concentration against S13E strain of Staphylococcus aureus; assay type: functional
# [34] = test system: Staphylococcus aureus; experiment: Minimum inhibitory concentration against V41 strain of Staphylococcus aureus; assay type: functional
# [35] = test system: Staphylococcus aureus; experiment: Minimum inhibitory concentration against X1.1 strain of Staphylococcus aureus; assay type: functional
# [36] = test system: Streptococcus pyogenes; experiment: Minimum inhibitory concentration against Streptococcus pyogenes C203; assay type: functional
# [37] = Minimum inhibitory concentration against sens CL strain of Haemophilus influenzae; assay type: functional
# [38] = Minimum inhibitory concentration against res 76 strain of Haemophilus influenzae; assay type: functional
# [39] = test system: Streptococcus pneumoniae; experiment: Minimum inhibitory concentration against Park strain of Streptococcus pneumoniae; assay type: functional
# [40] = in vivo; conditions: rat
# [41] = test system: Staphylococcus aureus; experiment: Minimum inhibitory concentration against 3055 strain of Staphylococcus aureus
# [42] = test system: Streptococcus pyogenes; experiment: Minimum inhibitory concentration against C203 strain of Streptococcus pyogenes
# [43] = test system: Streptococcus pneumoniae; experiment: Minimum inhibitory concentration against park strain of Streptococcus pneumoniae
smiles,measurement,setting,value
CC1(C)S[C@@H]2[C@H](NC(=O)COc3ccccc3)C(=O)N2[C@H]1C(=O)O [PENICILLIN V],AUC,[1],43000 ng·h/mL
same,AUC,[2],2330 ng·h/mL
same,AUC,[3],25300 ng·h/mL
same,AUC,[4],3000 ng·h/mL
same,AUC at 3 h,[5],32000 ng·h/mL
same,bioavailability,[6],29%
same,bioavailability,[7],11.6%
same,concentration at 1 h,[8],6800 ng/mL
same,concentration at 2 h,[9],800 ng/mL
same,concentration at 3 h,[10],< 300 ng/mL
same,concentration at 40 min,[11],14100 ng/mL
same,concentration at 5 min,[12],59000 ng/mL
same,concentration at 20 min,[13],30400 ng/mL
same,bioavailability,[14],5.5%
same,dose excreted,[15],2.6%
same,dose excreted,[16],22.5%
same,dose excreted,[17],4.9%
same,dose excreted,[18],32%
same,half-life,[19],19.4 min
same,MIC,[20],> 128 µg/mL
same,MIC,[21],> 128 µg/mL
same,MIC,[22],> 128 µg/mL
same,ED50,[23],0.62 mg/kg
same,ED50,[24],0.16 mg/kg
same,ED50,[25],2.8 mg/kg
same,ED50,[26],2.1 mg/kg
same,ED50,[27],0.5 mg/kg
same,ED50,[28],0.04 mg/kg
same,MIC,[29],> 128 µg/mL
same,MIC,[30],> 128 µg/mL
same,MIC,[31],0.06 µg/mL
same,MIC,[32],0.125 µg/mL
same,MIC,[33],16 µg/mL
same,MIC,[34],32 µg/mL
same,MIC,[35],0.06 µg/mL
same,MIC,[36],0.06 µg/mL
same,MIC,[37],64 µg/mL
same,MIC,[38],> 128 µg/mL
same,MIC,[39],16 µg/mL
same,bioavailability,[40],34%
same,MIC,[41],0.04 µg/mL
same,MIC,[42],0.06 µg/mL
same,MIC,[43],0.02 µg/mL
